Bioassay records: PubChem, Johns Hopkins Ion Channel Center
TRPC4 agonist = activators of mouse TRPC4 channel, primary screen, Fluo4 calcium, HEK293 TRPC4beta/mu-opioid cells | Short transient receptor potential channel 4 (Mus musculus), Q9QUQ5 | Fluo4 calcium fluorescence; hits give high values | B-score at 10 µM | actives 0.49% (n = 310,000);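 active means B-score above 5 SD of library B-scores, and initial fluorescence ratio not above library mean plus 5 SD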;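 further: positive B-score marks a calcium rise read as TRPC4 activation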
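Assay system – TRPC4beta and mu-opioid receptor HEK293 stable cells · Measured by – Fluo4 fluorescence, kinetic · Schedule – dye loading 45 min room temperature, 110 s kinetic read · Read-out – B-scored integrated calcium fluorescence ratio · Controls – buffer and maximal DAMGO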
TRPC4 PAM = positive allosteric modulators of TRPC4, primary screen, cell-based, mouse TRPC4beta, HEK293 mu-opioid, Fluo-4 calcium. B-score at 10 µM. DAMGO EC20, Fluo-4 Ca2+ flux; hits give high values. actives 0.42% (n = 310,000). AID 2227, 2009;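 active means B-score of calcium response area above 5 SD of library B-scores, with initial fluorescence ratio within 5 SD of library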
TRPC4 block = inhibitors of mouse TRPC4 channel, primary screen, Fluo4 calcium, HEK293 TRPC4beta/mu-opioid cells; B-score at 10 µM; actives 0.39% (n = 300,000); Short transient receptor potential channel 4 (Mus musculus), Q9QUQ5; AID 2247, 2010; DAMGO-evoked Fluo4 calcium flux; hits give low values;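 active means B-score over 3 SD under the library average, no early fluorescence shift, positive overall ratio signal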
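Material: HEK293 cells with stable TRPC4beta plus mu-opioid receptor expression / Probe or stimulus: DAMGO in two steps, submaximal then maximal / Compound: single concentration per test compound / Technique: kinetic Fluo4 fluorescence imaging of calcium influx / Read-out: per-well B score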
TRPC6 act = mouse TRPC6 channel activators, primary screen, cell-based, HEK293, membrane potential dye; HEK293-TRPC6 membrane potential dye fluorescence; hits give high values; B-score at 10 µM; actives 0.13% (n = 310,000);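 active means B-score of the integrated fluorescence ratio above library mean plus 3 SD, and starting fluorescence ratio within library mean plus 5 SD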;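 further: higher score means more depolarization so channel activation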
Target sequence (Q61143 whole entry, looked up): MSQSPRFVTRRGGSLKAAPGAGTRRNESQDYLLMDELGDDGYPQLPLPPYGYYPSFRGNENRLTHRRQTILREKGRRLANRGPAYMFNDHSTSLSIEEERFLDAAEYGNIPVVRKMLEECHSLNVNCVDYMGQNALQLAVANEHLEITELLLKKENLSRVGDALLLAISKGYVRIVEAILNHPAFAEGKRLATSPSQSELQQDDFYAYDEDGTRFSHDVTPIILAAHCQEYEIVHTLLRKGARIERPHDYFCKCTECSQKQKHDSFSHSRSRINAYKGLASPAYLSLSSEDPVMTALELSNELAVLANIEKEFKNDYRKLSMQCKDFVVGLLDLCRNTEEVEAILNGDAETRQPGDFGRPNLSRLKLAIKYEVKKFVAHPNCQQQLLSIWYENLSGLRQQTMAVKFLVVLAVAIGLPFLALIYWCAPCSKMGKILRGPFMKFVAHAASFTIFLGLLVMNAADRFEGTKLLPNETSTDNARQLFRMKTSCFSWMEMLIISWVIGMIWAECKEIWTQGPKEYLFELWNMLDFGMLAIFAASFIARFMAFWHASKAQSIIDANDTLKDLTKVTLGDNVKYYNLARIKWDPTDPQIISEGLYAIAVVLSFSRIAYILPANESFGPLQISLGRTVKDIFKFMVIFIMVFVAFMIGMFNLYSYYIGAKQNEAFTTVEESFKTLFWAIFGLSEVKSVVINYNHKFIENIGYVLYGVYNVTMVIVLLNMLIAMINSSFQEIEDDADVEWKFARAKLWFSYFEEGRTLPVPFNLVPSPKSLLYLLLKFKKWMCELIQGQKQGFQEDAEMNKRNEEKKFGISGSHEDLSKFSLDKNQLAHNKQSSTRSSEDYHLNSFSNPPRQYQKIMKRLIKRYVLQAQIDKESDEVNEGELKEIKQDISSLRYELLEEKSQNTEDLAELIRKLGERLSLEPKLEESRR
TRPC6 inh = mouse TRPC6 channel inhibitors, primary screen, cell-based, HEK293, membrane potential dye | AID 2553, 2010 | B-score at 10 µM | Short transient receptor potential channel 6 (Mus musculus), Q61143 | ACh-evoked depolarization; hits give low values | actives 1.1% (n = 310,000);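 active means B-score under library mean minus 3 SD, initial fluorescence not abnormally high, positive integrated signal ratio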;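 further: B-score derived from integrated fluorescence ratio over the kinetic read; more negative B-score means stronger inhibition of depolarization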
HEK293 MPD ctr = parental HEK293 membrane potential modulation, confirmation, counter-screen for TRPC6 modulator project, cell-based; actives 51% (n = 2,400); membrane potential dye fluorescence; membrane potential signal change, % at 10 µM; AID 488924, 2010; shares compounds with TRPC6 inh;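 active means membrane potential signal moves up or down beyond 5 SD from buffer-only wells, on both duplicate plates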
HEK293 MPD ctr 2 = second counter-screen for TRPC6 modulators: effect in parental HEK293 cells; inhibition, % at 10 µM; shares compounds with TRPC6 inh; actives 14% (n = 2,400); AID 488926; membrane potential dye fluorescence; after compound, maximal acetylcholine stimulation;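 active means membrane potential signal drops by more than 5 SD from the mean control signal, in both duplicate plates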
TRPC4/MOR mod = TRPC4 modulation by TRPC6 hit compounds, confirmation, selectivity assay for TRPC6 modulator project, cell-based, HEK293 TRPC4/mu-opioid, membrane potential dye, mouse; actives 69% (n = 2,400); AID 488927, 2010; shares compounds with TRPC6 inh; percent change from control (negative = decrease, positive = increase), % at 10 µM; membrane potential fluorescence;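 active means membrane potential signal moved up or down beyond 5 SD of buffer control wells, in both duplicate plates, actives on both sides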
TRPC4/MOR inh 2 = mouse TRPC4 off-target activity of TRPC6 modulators, second screen | shares compounds with TRPC6 inh | HEK293 TRPC4/mu-opioid, membrane potential dye fluorescence; stimulated with maximal-effect DAMGO | inhibition, % at 10 µM | actives 55% (n = 2,400) | AID 488928;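 active means drop in membrane potential signal beyond 5 SD of the control wells in both duplicate plates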;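 further: TRPC4 counter screen for TRPC6 hits run under conditions tuned for TRPC6 not TRPC4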
TRPC6 block conf = mouse TRPC6 channel inhibitors, confirmation, HEK293 cells, membrane potential dye, duplicate; AID 488960, 2010; shares compounds with TRPC6 inh; ACh-evoked depolarization; actives 43% (n = 3,300); inhibition, % at 10 µM;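 active means fluorescence ratio falls more than 5 SD below the full-stimulation control mean, in both duplicate runs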;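 further: integrated fluorescence ratio of peak minus minimum over baseline after agonist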
TRPC6 act conf = mouse TRPC6 channel activators, confirmation, HEK293 cells, membrane potential dye, duplicate; shares compounds with TRPC6 inh; HEK293-TRPC6 membrane potential dye fluorescence, FDSS; activation, % at 10 µM; actives 11% (n = 2,800);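 active means ratio signal rise beyond 5 SD above unstimulated control wells' mean, seen in both duplicate runs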
A number is an active result; n = inactive; x = not tested or not shown. Shown are actives, neighbours in structure and some others; about 2.3% of the full set was active somewhere.

SMILES	TRPC4 agonist	TRPC4 PAM	TRPC4 block	TRPC6 act	TRPC6 inh	HEK293 MPD ctr	HEK293 MPD ctr 2	TRPC4/MOR mod	TRPC4/MOR inh 2	TRPC6 block conf	TRPC6 act conf
COC(=O)c1sccc1-c1ccc(/C=N/OC(=O)c2ccccc2)o1	n	n	n	n	n	x	x	x	x	x	x
C=CCN(C(=O)Cn1nc(C)n2c(cc3cc(C)ccc32)c1=O)c1ccccc1	n	n	n	n	n	x	x	x	x	x	x
CC(=O)[C@H]1[C@@H]2C(=O)N(c3cccc(Cl)c3)C(=O)[C@@H]2[C@H]2c3ccccc3C=CN21	n	n	n	n	n	x	x	x	x	x	x
Cc1cc(Cl)ccc1OCc1cn2cccnc2n1	n	n	n	n	n	x	x	x	x	x	x
COc1ccc2c(c1)-c1c(ssc1=S)C(C)(C)N2	n	n	n	n	-5.61	-164.5%	n	-33.0%	60.0%	46.0%	n
CCc1cccc(NS(=O)(=O)c2ccc3c(c2)NC(=O)CC(=O)N3)c1	n	n	n	n	n	x	x	x	x	x	x
CC(C)(C)C(=O)Nc1nnc(COc2ccc(Cl)cc2)s1	n	n	n	n	n	x	x	x	x	x	x
O=C(CSCc1cnn(-c2ccccc2)c1-n1cccc1)NCc1ccccn1	n	n	n	n	-6.28	n	n	11.0%	n	n	x
CCC(C)(C)n1nnnc1C(c1cc2cc3c(cc2[nH]c1=O)OCO3)N1CCCCC1 (configuration not stated)	n	n	n	n	-5.9	n	n	n	n	n	x
CCCCOc1ccc(N2C(=O)CC(NCCc3ccc(S(N)(=O)=O)cc3)C2=O)cc1 (configuration not stated)	n	n	n	n	n	x	x	x	x	x	x
CC(C)CNC(=S)N1CCN(c2nc3ccccc3s2)CC1	n	n	n	n	n	x	x	x	x	x	x
Cc1cccc(C)c1NC(=O)c1cccnc1	n	n	n	n	-6.3	n	n	n	n	n	n
COc1ccc2nc(SCC(=O)Nc3nccs3)[nH]c2c1	n	n	n	n	n	x	x	x	x	x	x
COc1ccc(-c2csc(NC(=O)c3ccccc3NS(=O)(=O)c3ccc(F)c(F)c3)n2)cc1	n	n	n	n	-5.3	n	n	-15%	56%	64%	n
CCCOc1ncnc2c1[nH]c1ccccc12	n	n	n	n	n	x	x	x	x	x	x
